Reference: PMC6176371 (Oncology Letters, 2018)
Entries after “also recorded” stand apart in the source; their conditions may differ. Where two headings read alike, the source gives them in different places. One block for each molecule: values may come before it.

How the values were obtained:
CYP3A4 = CYP3A4 (Homo sapiens, UniProt P08684); assay: CYP inhibition in pooled human liver microsomes, CYP3A4; assay type: biochemical
Balb/c mice = assay: Maximum tolerant dosage, single high-dose PPD12; assay type: in vivo; settings: 1 g/kg PPD12
Procedure, shortened: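 Single oral gavage of test compound at 1 g/kg to Balb/c mice to assess tolerability of a single high dose.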

heart tissues = assay: TUNEL assay of heart tissues; assay type: in vivo; settings: male and female Balb/c mice
Procedure, shortened: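 Heart tissue came from the 3-week mouse study: vehicle; test compound 100 mg/kg gavage twice weekly; ADM 20 mg/kg i.p. on day 6; combination. Paraffin sections (4 µm) were stained with an in situ TUNEL kit, and positive cells were counted in three random fields per slide by light microscopy. Percent apoptotic cells was compared by one-way ANOVA with Dunnett's test.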

CYP2C8 = biological target: T1, CYP2C8 (Homo sapiens, UniProt P10632); assay: CYP inhibition in pooled human liver microsomes, CYP2C8; assay type: biochemical; settings: CYP2C8, Amodiaquine N-deethylation
T1 sequence (P10632 1-490): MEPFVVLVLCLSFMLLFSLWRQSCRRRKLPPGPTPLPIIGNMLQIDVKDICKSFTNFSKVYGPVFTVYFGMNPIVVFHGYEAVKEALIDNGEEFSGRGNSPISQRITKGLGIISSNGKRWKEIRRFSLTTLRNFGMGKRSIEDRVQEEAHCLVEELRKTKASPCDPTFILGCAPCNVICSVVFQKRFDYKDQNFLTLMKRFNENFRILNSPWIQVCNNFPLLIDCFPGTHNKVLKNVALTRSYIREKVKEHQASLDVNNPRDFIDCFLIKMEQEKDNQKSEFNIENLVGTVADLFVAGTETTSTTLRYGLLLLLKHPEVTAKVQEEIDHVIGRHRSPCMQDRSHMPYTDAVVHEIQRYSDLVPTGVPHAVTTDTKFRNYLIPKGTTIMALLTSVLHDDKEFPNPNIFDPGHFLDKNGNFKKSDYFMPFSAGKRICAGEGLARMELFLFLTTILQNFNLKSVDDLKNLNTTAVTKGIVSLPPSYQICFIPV

[1] = Pharmacokinetic study, oral and i.v. administration; assay type: in vivo, SD rats
Procedure, shortened: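 Adult male SD rats got a single 10 mg/kg dose by tail-vein injection or oral gavage. Blood was drawn from three rats predose and at 0.083–24 h; plasma was frozen at −80°C. Plasma was deproteinized with methanol containing 250 nM internal standard for LC/MS/MS. PK parameters came from a noncompartmental i.v.-bolus model.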

CYP2C19 = CYP2C19 (Homo sapiens, UniProt P33261); settings: CYP2C19, S-mephenytoin4′-hydroxylation, human liver microsomes
CYP2C19, sequence (P33261 whole entry): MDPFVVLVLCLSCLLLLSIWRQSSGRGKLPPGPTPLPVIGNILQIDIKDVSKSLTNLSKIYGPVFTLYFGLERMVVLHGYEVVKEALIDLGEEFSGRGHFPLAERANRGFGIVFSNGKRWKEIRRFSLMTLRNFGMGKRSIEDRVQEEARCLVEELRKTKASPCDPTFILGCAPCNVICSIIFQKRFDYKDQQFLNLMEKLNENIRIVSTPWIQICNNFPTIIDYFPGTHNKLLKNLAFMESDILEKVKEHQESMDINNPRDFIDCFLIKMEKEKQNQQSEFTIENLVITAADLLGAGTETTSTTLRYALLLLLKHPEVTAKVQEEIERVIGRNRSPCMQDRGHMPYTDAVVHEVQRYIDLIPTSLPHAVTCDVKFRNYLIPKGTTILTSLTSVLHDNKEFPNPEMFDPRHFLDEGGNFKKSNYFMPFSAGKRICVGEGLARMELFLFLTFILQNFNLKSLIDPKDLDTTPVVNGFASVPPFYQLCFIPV

CYP1A2 = biological target: T2, CYP1A2 (Homo sapiens, UniProt P05177); assay: CYP inhibition in pooled human liver microsomes, CYP1A2; assay type: biochemical
T2 sequence (P05177 1-516): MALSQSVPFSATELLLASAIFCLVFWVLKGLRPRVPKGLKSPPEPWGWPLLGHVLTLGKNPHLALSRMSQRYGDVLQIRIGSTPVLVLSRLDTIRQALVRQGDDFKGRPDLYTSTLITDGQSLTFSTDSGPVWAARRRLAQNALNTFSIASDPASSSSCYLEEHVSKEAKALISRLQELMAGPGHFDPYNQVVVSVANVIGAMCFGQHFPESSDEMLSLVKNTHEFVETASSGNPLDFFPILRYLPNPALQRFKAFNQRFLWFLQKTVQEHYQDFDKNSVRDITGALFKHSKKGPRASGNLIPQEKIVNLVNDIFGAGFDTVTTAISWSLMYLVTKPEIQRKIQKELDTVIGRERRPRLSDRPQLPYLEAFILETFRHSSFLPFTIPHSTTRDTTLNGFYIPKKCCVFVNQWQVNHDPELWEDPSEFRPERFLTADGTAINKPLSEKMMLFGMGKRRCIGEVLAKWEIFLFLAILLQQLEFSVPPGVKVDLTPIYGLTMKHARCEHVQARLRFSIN

CYP2D6 = CYP2D6 (Homo sapiens, UniProt P10635); assay: CYP inhibition in pooled human liver microsomes, CYP2D6; assay type: biochemical; settings: CYP2D6, Dextromethorphandextrorphan
CYP2D6, sequence (P10635 whole entry): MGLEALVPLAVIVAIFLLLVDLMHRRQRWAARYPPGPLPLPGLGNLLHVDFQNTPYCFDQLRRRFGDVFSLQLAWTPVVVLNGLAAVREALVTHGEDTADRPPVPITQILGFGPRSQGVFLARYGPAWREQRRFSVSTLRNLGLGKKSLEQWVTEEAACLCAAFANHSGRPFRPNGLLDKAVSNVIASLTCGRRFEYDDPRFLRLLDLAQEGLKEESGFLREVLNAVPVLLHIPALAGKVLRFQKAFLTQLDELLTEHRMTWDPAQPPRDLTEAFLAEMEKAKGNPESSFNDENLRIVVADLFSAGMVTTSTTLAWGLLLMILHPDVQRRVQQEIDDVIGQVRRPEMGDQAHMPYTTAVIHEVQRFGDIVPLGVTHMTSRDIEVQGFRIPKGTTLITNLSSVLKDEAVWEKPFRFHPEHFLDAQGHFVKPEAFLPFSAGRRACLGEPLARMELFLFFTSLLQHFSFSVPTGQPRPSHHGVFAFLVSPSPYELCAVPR

CYP2C9 = CYP2C9 (Homo sapiens, UniProt P11712); assay: CYP inhibition in pooled human liver microsomes, CYP2C9; assay type: biochemical
CYP2C9, sequence (P11712 whole entry): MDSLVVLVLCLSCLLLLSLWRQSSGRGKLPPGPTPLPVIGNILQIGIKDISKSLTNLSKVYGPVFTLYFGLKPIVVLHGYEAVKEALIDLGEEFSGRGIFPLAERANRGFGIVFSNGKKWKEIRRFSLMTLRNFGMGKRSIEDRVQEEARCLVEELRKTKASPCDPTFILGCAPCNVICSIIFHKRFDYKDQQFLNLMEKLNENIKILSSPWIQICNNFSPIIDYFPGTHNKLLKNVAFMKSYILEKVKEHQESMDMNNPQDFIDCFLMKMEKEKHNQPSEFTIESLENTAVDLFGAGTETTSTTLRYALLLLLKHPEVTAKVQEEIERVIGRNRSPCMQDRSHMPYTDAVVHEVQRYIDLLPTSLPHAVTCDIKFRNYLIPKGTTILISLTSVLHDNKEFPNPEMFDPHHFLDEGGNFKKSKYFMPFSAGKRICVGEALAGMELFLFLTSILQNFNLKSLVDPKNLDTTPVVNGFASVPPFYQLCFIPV

CYP2B6 = biological target: T3, CYP2B6 (Homo sapiens, UniProt P20813); assay: CYP inhibition in pooled human liver microsomes, CYP2B6; assay type: biochemical; settings: CYP2B6, Bupropion hydroxylation
T3 sequence (P20813 1-491): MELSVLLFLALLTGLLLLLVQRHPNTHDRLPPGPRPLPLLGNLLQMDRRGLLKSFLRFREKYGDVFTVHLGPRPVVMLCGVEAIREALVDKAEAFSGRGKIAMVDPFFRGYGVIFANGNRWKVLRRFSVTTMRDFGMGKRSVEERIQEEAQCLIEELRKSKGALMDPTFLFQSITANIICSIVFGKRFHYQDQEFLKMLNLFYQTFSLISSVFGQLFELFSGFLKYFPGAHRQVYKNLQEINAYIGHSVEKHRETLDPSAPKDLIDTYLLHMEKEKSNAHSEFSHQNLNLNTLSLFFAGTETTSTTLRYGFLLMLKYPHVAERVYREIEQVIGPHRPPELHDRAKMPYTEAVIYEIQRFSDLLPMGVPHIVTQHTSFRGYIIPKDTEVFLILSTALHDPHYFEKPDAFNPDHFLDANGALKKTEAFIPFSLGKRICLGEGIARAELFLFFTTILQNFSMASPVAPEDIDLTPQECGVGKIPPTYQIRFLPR

KB/VCR cells = assay: cells; assay type: cell-based; settings: Homo sapiens, read-out: IC50 ± SD
KB cells = assay: cells; assay type: cell-based; settings: Homo sapiens, read-out: IC50 ± SD

CYP3A4, sequence (P08684 whole entry): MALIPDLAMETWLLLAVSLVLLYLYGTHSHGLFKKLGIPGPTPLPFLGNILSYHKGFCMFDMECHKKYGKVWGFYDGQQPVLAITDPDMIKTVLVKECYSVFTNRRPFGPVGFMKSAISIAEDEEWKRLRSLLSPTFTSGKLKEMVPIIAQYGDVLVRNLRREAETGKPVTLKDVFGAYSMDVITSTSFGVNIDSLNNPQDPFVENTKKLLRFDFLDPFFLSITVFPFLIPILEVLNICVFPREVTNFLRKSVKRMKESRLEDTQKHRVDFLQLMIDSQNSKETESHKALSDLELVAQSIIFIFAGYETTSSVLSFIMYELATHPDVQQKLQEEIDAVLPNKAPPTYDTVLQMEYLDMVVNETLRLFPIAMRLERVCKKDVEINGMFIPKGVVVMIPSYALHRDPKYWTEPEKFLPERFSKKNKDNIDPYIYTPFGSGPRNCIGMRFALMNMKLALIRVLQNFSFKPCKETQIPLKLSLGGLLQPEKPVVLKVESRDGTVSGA

Structure (SMILES): CC1(C)[C@@H](O)CC[C@]2(C)[C@H]3C[C@@H](O)[C@@H]4[C@@H]([C@@](C)(O)CCCNCc5ccccc5)CC[C@@]4(C)[C@]3(C)CC[C@@H]12 [PPD12]
IC50 (CYP3A4; CYP3A4, Midazolam 1′-hydroxylation): 1.03 µM
IC50 (CYP3A4; CYP3A4, Testosterone 6-β-hydroxylation): 8.43 µM
lethal effects / tolerability of a single high dosage (Balb/c mice): did not observe any lethal effects; also recorded: well tolerated
apoptotic cells in heart tissues (TUNEL) compared to the control group (heart tissues): no obvious difference in apoptotic cells
IC50 (CYP2C8): 9.57 µM
oral absolute bioavailability ([1]; male SD rats, 10 mg/kg oral vs i.v.): 114.41±22.24%
bioavailability by oral administration ([1]; mouse model (so in the source)): ~100%
IC50 (CYP2C19): 15 µM
IC50 (CYP1A2; CYP1A2, Phenacetin 0-deethylation): > 33 µM
inhibition of CYP1A2-mediated phenacetin 0-deethylation (CYP1A2; at 33 µM): negligible inhibition
IC50 (CYP2D6): 11.8 µM
IC50 (CYP2C9; CYP2C9, Diclofenac4′-hydroxylation): > 33 µM
inhibition of CYP2C9-mediated diclofenac4′-hydroxylation (CYP2C9; at 33 µM): negligible inhibition
IC50 (CYP2B6): 2.21 µM

IC50 (KB/VCR cells; 24 h): 151 µM
IC50 (KB/VCR cells; 48 h): 4.78 µM
IC50 (KB/VCR cells; 72 h): 1.52 µM
IC50 (KB/VCR cells; 96 h): 1.19 µM
IC50 (KB cells; 24 h): 2.38 µM
IC50 (KB cells; 48 h): 0.39 µM
IC50 (KB cells; 72 h): 0.0713 µM
IC50 (KB cells; 96 h): 0.0351 µM
Structure (SMILES): COc1cccc2c1C(=O)c1c(O)c3c(c(O)c1C2=O)C[C@@](O)(C(=O)CO)C[C@@H]3O[C@H]1C[C@H](N)[C@H](O)[C@H](C)O1 [ADM, Adriamycin]
apoptotic cells in heart tissues (TUNEL) compared to the control group (heart tissues): significant increase in apoptosis
